According to ChEMBL document CHEMBL4842356, “Discovery, optimization, and target identification of novel coumarin derivatives as HIV-1 reverse transcriptase-associated ribonuclease H inhibitors” (Eur J Med Chem, 2021):

What was measured:
[1] = system: Human immunodeficiency virus 1; experiment: Antiviral activity against wild type HIV1 3B infected in human MT4 cells assessed as protection against virus-induced cytopathic effect incubated for 5 days by MTT assay; type: functional, organism-based; conditions: Human immunodeficiency virus 1, 3B, MT4, 120 h
Procedure, shortened: (§1)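 MT-4 cells (exponentially growing, resuspended at 6 × 10⁵ cells/mL) were seeded onto serial five-fold compound dilutions and infected with 100–300 CCID₅₀ virus stock, or given medium only (mock). Viability was read by MTT at 540 and 690 nm five days after infection, using the median OD of three wells. EC₅₀ is 50% protection from viral cytopathicity. CC₅₀ is 50% loss of viability in mock-infected cells.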

[2] = system: Human immunodeficiency virus 2; experiment: Antiviral activity against HIV2 ROD infected in human MT4 cells assessed as protection against virus-induced cytopathic effect incubated for 5 days by MTT assay; conditions: Human immunodeficiency virus 2, ISOLATE ROD, MT4, 120 h
MT4 = experiment: Cytotoxicity against mock-infected human MT4 cells assessed as reduction in cell viability measured after 5 days by MTT assay; type: functional; conditions: MT4, 120 h, time 5 day; procedure, shortened: as §1
[3] = target: Human immunodeficiency virus type 1 reverse transcriptase (Human immunodeficiency virus 1) (UniProt Q72547); experiment: Inhibition of wild type HIV1 Reverse transcriptase RNase H expressed in Escherichia coli at 50 uM using 5'-UUUUUUUUUAGGAUACAUAUGGUUAAAGU-3' oligonucleotide as substrate and DNA21P as primer in presence of [gamma32P]-ATP by PAGE analysis relative to control
[4] = target: Human immunodeficiency virus type 1 reverse transcriptase (Human immunodeficiency virus 1, UniProt Q72547); experiment: Inhibition of wild type HIV1 Reverse transcriptase RNase H expressed in Escherichia coli using 5'-UUUUUUUUUAGGAUACAUAUGGUUAAAGU-3' oligonucleotide as substrate and DNA21P as primer in presence of [gamma32P]-ATP by PAGE analysis
Procedure, shortened: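 Wild-type HIV-1 BH10 RT was expressed in E. coli and purified. RNase H activity was measured on a 31-nt RNA, 5′-³²P-labelled, annealed to a 21-nt DNA (31T/21P). Cleaved substrate was quantified without inhibitor (5% DMSO) and with compound over 0.2–100 µM. IC₅₀ values were taken from dose-response curves.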

[5] = target: Human immunodeficiency virus type 1 reverse transcriptase (Human immunodeficiency virus 1) (UniProt Q72547); experiment: Inhibition of wild type HIV1 Reverse transcriptase RNase H expressed in Escherichia coli at 100 uM using 5'-UUUUUUUUUAGGAUACAUAUGGUUAAAGU-3' oligonucleotide as substrate and DNA21P as primer in presence of [gamma32P]-ATP by PAGE analysis relative to control
[6] = system: Human immunodeficiency virus 1; experiment: Antiviral activity against HIV1 RES056 infected in human MT4 cells assessed as protection against virus-induced cytopathic effect incubated for 5 days by MTT assay; type: functional, organism-based; conditions: Human immunodeficiency virus 1, RES056, MT4, 120 h; procedure, shortened: as §1

Compound | EC50 [1] | EC50 [2] | CC50 (MT4) | inhibition [3] | IC50 [4] | inhibition [5] | EC50 [6]
Cc1c(O)c([N+](=O)[O-])cc2cc(C(=O)NC3CCN(C(=O)N(C)C)CC3)c(=O)oc12 | > 19.9 µM | > 19.9 µM | 19.9 µM |  |  |  | 
Cc1c(O)c([N+](=O)[O-])cc2cc(C(=O)Nc3ccc(F)cc3)c(=O)oc12 | > 6.5 µM | > 6.5 µM | 6.5 µM |  |  |  | 
O=C(NCc1cccc(F)c1)c1cc2cc([N+](=O)[O-])c(O)c(O)c2oc1=O | > 228 µM | > 228 µM | 228 µM |  |  |  | 
O=C(Nc1ccc(F)cc1)c1cc2cc([N+](=O)[O-])c(O)c(O)c2oc1=O | > 200 µM | > 200 µM | 200 µM | < 10% | > 50 µM | 72.5% | 
O=C(O)c1cc(NC(=O)c2cc3cc([N+](=O)[O-])c(O)c(O)c3oc2=O)ccc1O | 101 µM | 116 µM | > 310 µM |  | 20.8 µM |  | 107 µM
Cc1c(O)c([N+](=O)[O-])cc2cc(C(=O)NC3CCN(Cc4ccccc4)CC3)c(=O)oc12 | > 7.8 µM | > 7.8 µM | 7.8 µM |  |  |  | 
Cc1c(O)c([N+](=O)[O-])cc2cc(C(=O)Nc3ccc(O)c(C(=O)O)c3)c(=O)oc12 | 121 µM | 121 µM | > 312 µM |  | 9.9 µM |  | 113 µM
Cc1c(O)c([N+](=O)[O-])cc2cc(C(=O)NC3CCN(Cc4ccc(F)cc4)CC3)c(=O)oc12 | > 42.6 µM | > 42.6 µM | 42.6 µM |  |  |  | 
Cc1ccc(CN2CCC(NC(=O)c3cc4cc([N+](=O)[O-])c(O)c(C)c4oc3=O)CC2)cc1 | > 276 µM | > 276 µM | > 276 µM |  |  |  | 
O=C(NC1CCN(Cc2ccc([N+](=O)[O-])cc2)CC1)c1cc2cc([N+](=O)[O-])c(O)c(O)c2oc1=O | > 101 µM | > 101 µM | > 217 µM |  |  |  | 
CCCN(C(=O)c1cc2cc([N+](=O)[O-])c(O)c(O)c2oc1=O)[C@@H]1CCc2nc(N)sc2C1 | 28.5 µM | 144 µM | > 271 µM |  | 45.1 µM |  | 19.6 µM
N#Cc1ccc(CN2CCC(NC(=O)c3cc4cc([N+](=O)[O-])c(O)c(O)c4oc3=O)CC2)cc1 | 160 µM | > 269 µM | > 269 µM |  |  |  | 
O=C(NCc1ccc(F)cc1)c1cc2cc([N+](=O)[O-])c(O)c(O)c2oc1=O | > 272 µM | > 272 µM | 272 µM |  | > 100 µM | 48% | 
Cc1c(O)c([N+](=O)[O-])cc2cc(C(=O)Nc3cccc(F)c3)c(=O)oc12 | > 12.5 µM | > 12.5 µM | 12.5 µM |  | > 100 µM | 28.6% | 
O=C(NC1CCN(Cc2cccc(F)c2)CC1)c1cc2cc([N+](=O)[O-])c(O)c(O)c2oc1=O | 210 µM | > 220 µM | > 220 µM |  | > 50 µM | 57.7% | 
Cc1cccc(CN2CCC(NC(=O)c3cc4cc([N+](=O)[O-])c(O)c(C)c4oc3=O)CC2)c1 | > 3.88 µM | > 3.88 µM | 3.88 µM | < 10% | > 50 µM | 72.1% | 
Cc1c(O)c([N+](=O)[O-])cc2cc(C(=O)NC3CCN(Cc4ccc(C(N)=O)cc4)CC3)c(=O)oc12 | 138 µM | > 260 µM | > 260 µM | 37.1% | > 50 µM | 87.2% | 
O=C(c1cc2cc([N+](=O)[O-])c(O)c(O)c2oc1=O)N1CCCN(S(=O)(=O)c2ccc3ccncc3c2)CC1 | 82.7 µM | > 231 µM | > 231 µM |  | 68.5 µM |  | 123 µM
Cc1c(O)c([N+](=O)[O-])cc2cc(C(=O)NC3CCN(Cc4ccc(Br)cc4)CC3)c(=O)oc12 | > 72.3 µM | > 72.3 µM | 72.3 µM |  |  |  | 
O=C(NC1CCN(Cc2cccc(Br)c2)CC1)c1cc2cc([N+](=O)[O-])c(O)c(O)c2oc1=O | > 153 µM | > 153 µM | 153 µM | 32.4% | > 50 µM | 57.4% | 

Compound | EC50 [1] | EC50 [2] | CC50 (MT4) | inhibition [3] | IC50 [4] | inhibition [5] | EC50 [6]
Cc1c(O)c([N+](=O)[O-])cc2cc(C(=O)NCc3ccc(F)cc3Cl)c(=O)oc12 | > 32.5 µM | > 32.5 µM | 32.5 µM |  |  |  | 
Cc1c(O)c([N+](=O)[O-])cc2cc(C(=O)NCc3ccc(F)cc3)c(=O)oc12 | > 44 µM | > 44 µM | 44 µM |  |  |  | 
Cc1c(O)c([N+](=O)[O-])cc2cc(C(=O)Nc3ccccc3F)c(=O)oc12 | > 10.7 µM | > 10.7 µM | 10.7 µM |  |  |  | 
O=C(NC1CCN(Cc2ccc(Br)cc2)CC1)c1cc2cc([N+](=O)[O-])c(O)c(O)c2oc1=O | > 112 µM | > 112 µM | 112 µM |  | > 100 µM | 47.4% | 
COC(=O)c1cc(NC(=O)c2cc3cc([N+](=O)[O-])c(O)c(C)c3oc2=O)ccc1O | > 182 µM | > 182 µM | 182 µM |  |  |  | 
Cc1c(O)c([N+](=O)[O-])cc2cc(C(=O)NC3CCN(S(=O)(=O)N(C)C)CC3)c(=O)oc12 | > 50.8 µM | > 50.8 µM | 50.8 µM |  |  |  | 
O=C(NCc1ccc(F)cc1Cl)c1cc2cc([N+](=O)[O-])c(O)c(O)c2oc1=O | 46.1 µM | > 266 µM | 266 µM | < 10% | > 50 µM | 68.6% | 
O=C(NC1CCN(Cc2ccc(Cl)cc2)CC1)c1cc2cc([N+](=O)[O-])c(O)c(O)c2oc1=O | > 21.7 µM | > 21.7 µM | 21.7 µM | 31.8% | 8.4 µM |  | 
Cc1c(O)c([N+](=O)[O-])cc2cc(C(=O)NC3CCN(Cc4cccc(F)c4)CC3)c(=O)oc12 | > 50.5 µM | > 50.5 µM | 50.5 µM |  | 45.2 µM |  | 
Cc1c(O)c([N+](=O)[O-])cc2cc(C(=O)NCc3ccccc3F)c(=O)oc12 | > 45 µM | > 45 µM | 45 µM |  | > 100 µM | 38.7% | 
Cc1c(O)c([N+](=O)[O-])cc2cc(C(=O)NCc3cccc(F)c3)c(=O)oc12 | > 47.5 µM | > 47.5 µM | 47.5 µM |  |  |  | 
Cc1c(O)c([N+](=O)[O-])cc2cc(C(=O)NC3CCN(Cc4ccc(Cl)cc4)CC3)c(=O)oc12 | 167 µM | 148 µM | > 264 µM |  | > 100 µM | 23.8% | 
Cc1c(O)c([N+](=O)[O-])cc2cc(C(=O)NC3CCN(Cc4cccc(Cl)c4)CC3)c(=O)oc12 | > 9.38 µM |  | 9.37 µM |  |  |  | 
Cc1c(O)c([N+](=O)[O-])cc2cc(C(=O)NC3CCN(Cc4cccc(Br)c4)CC3)c(=O)oc12 | > 14.7 µM | > 14.7 µM | 14.7 µM | < 10% | > 50 µM | 62.9% | 
Cc1c(O)c([N+](=O)[O-])cc2cc(C(=O)NC3CCN(C(=O)c4ccc([N+](=O)[O-])cc4)CC3)c(=O)oc12 | > 251 µM | > 251 µM | > 251 µM |  |  |  | 
O=C(Nc1ccc(F)cc1F)c1cc2cc([N+](=O)[O-])c(O)c(O)c2oc1=O | 237 µM | > 330 µM | > 330 µM | 12% | > 50 µM | 78% | 
CCC1CCN(C2CCN(C(=O)c3cc4cc([N+](=O)[O-])c(O)c(O)c4oc3=O)CC2)CC1 | 208 µM | > 280 µM | > 280 µM |  | > 250 µM |  | 213 µM
O=C(NC1CCN(Cc2cccc(Cl)c2)CC1)c1cc2cc([N+](=O)[O-])c(O)c(O)c2oc1=O | > 143 µM | > 143 µM | 143 µM | < 10% | > 50 µM | 72.5% | 
Cc1c(O)c([N+](=O)[O-])cc2cc(C(=O)NC3CCN(Cc4ccc([N+](=O)[O-])cc4)CC3)c(=O)oc12 | 234 µM | > 259 µM | > 264 µM |  |  |  | 
O=C(NCc1ccccc1F)c1cc2cc([N+](=O)[O-])c(O)c(O)c2oc1=O | > 259 µM | > 259 µM | 259 µM |  |  |  | 
